In ChEMBL document CHEMBL1649132, “Dry powder nitroimidazopyran antibiotic PA-824 aerosol for inhalation” (Antimicrob Agents Chemother, 2009):
Converted amounts (≈) assume the structure as drawn.

Tests used:
[1] = Half life in po dosed monkey; assay type: ADME, organism-based, Macaca mulatta; conditions: rhesus monkey, in vivo
[2] = Tmax in guinea pig at 20 mg/kg, administered via intratracheal insufflation by HPLC method; assay type: ADME, organism-based, Cavia porcellus; design: dose 20 mg/kg, route endotracheal; conditions: in vivo, inhaled or intranasal
Outline: (§1)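 Healthy male guinea pigs (463.86 ± 65.11 g), jugular vein cannulated 24 h before dosing; n = 6 or 7 per group. Dosing was i.v. solution 20 mg/kg, oral gavage of mixed micelle suspension (10% hydroxypropyl-β-cyclodextrin, 10% lecithin) 40 mg/kg, or intratracheal insufflation of porous dry powder at nominal 20, 40, 60 mg/kg. For insufflation, the delivered dose was taken by weighing the device before and after. Blood was drawn 0–24 h (to 32 h at 60 mg/kg) and plasma assayed by validated HPLC-UV (standards 0.20–50 µg/ml).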

[3] = Mean residence time in guinea pig at 60 mg/kg, administered via intratracheal insufflation by HPLC method; assay type: ADME, organism-based, Cavia porcellus; design: dose 60 mg/kg, route endotracheal; conditions: in vivo, inhaled or intranasal; outline: as §1
[4] = Metabolic stability of the compound assessed as compound remaining in lung of guinea pig administered via intratracheal insufflation; assay type: ADME, tissue-based, Cavia porcellus; conditions: in vivo, inhaled_or_intranasal
Outline: (§2)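 After the last blood sample (32 h), the guinea pigs were euthanized by exsanguination. BAL fluid was collected with 5 ml sterile saline and centrifuged. The supernatant was assayed for drug by the plasma HPLC method, adapted for BAL fluid. Routes were i.v. 20 mg/kg, oral 40 mg/kg, or insufflated powder 20, 40, 60 mg/kg; n = 6 or 7.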

[5] = AUC (0 to infinity) in guinea pig at 60 mg/kg, administered via intratracheal insufflation by HPLC method; assay type: ADME, organism-based, Cavia porcellus; design: time infinity, dose 60 mg/kg, route endotracheal; conditions: plasma, inhaled or intranasal; outline: as §1
[6] = Ratio of Cmax in guinea pig at 40 mg/kg, po to MIC for Mycobacterium tuberculosis; assay type: functional
[7] = AUC (0 to infinity) in guinea pig at 20 mg/kg, administered via intratracheal insufflation by HPLC method; assay type: ADME, organism-based, Cavia porcellus; design: time infinity, dose 20 mg/kg, route endotracheal; conditions: plasma, inhaled or intranasal; outline: as §1
[8] = Cmax in guinea pig at 40 mg/kg, po by HPLC method; assay type: ADME, organism-based, Cavia porcellus; design: dose 40 mg/kg, route oral; conditions: in vivo; outline: as §1
[9] = Tmax in po dosed monkey; assay type: ADME, organism-based, Macaca mulatta; conditions: rhesus monkey, in vivo
[10] = Cmax in guinea pig at 40 mg/kg, administered via intratracheal insufflation by HPLC method; assay type: ADME, organism-based, Cavia porcellus; design: dose 40 mg/kg, route endotracheal; conditions: in vivo, inhaled or intranasal; outline: as §1
Cavia porcellus [11] = assay: Bioavailability (0 to infinity) in guinea pig at 40 mg/kg, po by HPLC method; assay type: ADME, organism-based; conditions: in vivo; outline: as §1
[12] = Elimination rate constant in guinea pig at 20 mg/kg, iv by HPLC method; assay type: ADME, organism-based, Cavia porcellus; design: dose 20 mg/kg, route intravenous; conditions: in vivo; outline: as §1
[13] = AUC (0 to infinity) in guinea pig at 40 mg/kg, administered via intratracheal insufflation by HPLC method; assay type: ADME, organism-based, Cavia porcellus; design: time infinity, dose 40 mg/kg, route endotracheal; conditions: plasma, inhaled or intranasal; outline: as §1
[14] = Chemical stability of the compound at 4 degC; assay type: physicochemical
[15] = Bioavailability in guinea pig at 40 mg/kg, administered via intratracheal insufflation by HPLC method; assay type: ADME, organism-based, Cavia porcellus; conditions: in vivo, inhaled or intranasal; outline: as §1
[16] = Mean residence time in guinea pig at 20 mg/kg, administered via intratracheal insufflation by HPLC method; assay type: ADME, organism-based, Cavia porcellus; design: dose 20 mg/kg, route endotracheal; conditions: in vivo, inhaled or intranasal; outline: as §1
[17] = Tmax in guinea pig at 20 mg/kg, iv by HPLC method; assay type: ADME, organism-based, Cavia porcellus; design: dose 20 mg/kg, route intravenous; conditions: in vivo; outline: as §1
[18] = Bioavailability (0 to infinity) in guinea pig at 20 mg/kg, administered via intratracheal insufflation by HPLC method; assay type: ADME, organism-based, Cavia porcellus; conditions: in vivo, inhaled or intranasal; outline: as §1
[19] = Ratio of Cmax in guinea pig at 40 mg/kg, administered via intratracheal insufflation to MIC for Mycobacterium tuberculosis; assay type: functional; conditions: route endotracheal
[20] = Cmax in guinea pig at 20 mg/kg, administered via intratracheal insufflation by HPLC method; assay type: ADME, organism-based, Cavia porcellus; design: dose 20 mg/kg, route endotracheal; conditions: in vivo, inhaled or intranasal; outline: as §1
[21] = Bioavailability (0 to infinity) in guinea pig at 40 mg/kg, administered via intratracheal insufflation by HPLC method; assay type: ADME, organism-based, Cavia porcellus; conditions: in vivo, inhaled or intranasal; outline: as §1
[22] = Chemical stability of the compound at 25 degC; assay type: physicochemical
[23] = Bioavailability (0 to infinity) in guinea pig at 60 mg/kg, administered via intratracheal insufflation by HPLC method; assay type: ADME, organism-based, Cavia porcellus; conditions: in vivo, inhaled or intranasal; outline: as §1
[24] = Cmax in guinea pig at 20 mg/kg, iv by HPLC method; assay type: ADME, organism-based, Cavia porcellus; design: dose 20 mg/kg, route intravenous; conditions: in vivo; outline: as §1
[25] = Elimination rate constant in guinea pig at 40 mg/kg, administered via intratracheal insufflation by HPLC method; assay type: ADME, organism-based, Cavia porcellus; design: dose 40 mg/kg, route endotracheal; conditions: in vivo, inhaled or intranasal; outline: as §1
[26] = Metabolic stability of the compound assessed as compound remaining in lung of guinea pig at 40 mg/kg, po after 32 hrs; assay type: ADME, organism-based, Cavia porcellus; design: dose 40 mg/kg, route oral; conditions: in vivo; outline: as §2
[27] = Elimination rate constant in guinea pig at 60 mg/kg, administered via intratracheal insufflation by HPLC method; assay type: ADME, organism-based, Cavia porcellus; design: dose 60 mg/kg, route endotracheal; conditions: in vivo, inhaled or intranasal; outline: as §1
[28] = Mean residence time in guinea pig at 40 mg/kg, po by HPLC method; assay type: ADME, organism-based, Cavia porcellus; design: dose 40 mg/kg, route oral; conditions: in vivo; outline: as §1
[29] = Half life in guinea pig at 40 mg/kg, po by HPLC method; assay type: ADME, organism-based, Cavia porcellus; design: dose 40 mg/kg, route oral; conditions: in vivo; outline: as §1
[30] = Half life in po dosed dog; assay type: ADME, organism-based, Canis lupus familiaris; conditions: in vivo
Cavia porcellus [31] = assay: AUC (0 to infinity) in guinea pig at 20 mg/kg, iv by HPLC method; assay type: ADME, organism-based, Plasma; design: time infinity, dose 20 mg/kg, route intravenous; conditions: in vivo; outline: as §1
[32] = Ratio of Cmax in mouse at 100 mg/kg, po to MIC for Mycobacterium tuberculosis; assay type: functional
[33] = Bioavailability in guinea pig at 20 mg/kg, administered via intratracheal insufflation by HPLC method; assay type: ADME, organism-based, Cavia porcellus; conditions: in vivo, inhaled or intranasal; outline: as §1
[34] = Chemical stability of the compound after 6 months; assay type: physicochemical; conditions: 4383 h
[35] = Bioavailability in guinea pig at 60 mg/kg, administered via intratracheal insufflation by HPLC method; assay type: ADME, organism-based, Cavia porcellus; conditions: in vivo, inhaled or intranasal; outline: as §1
[36] = Metabolic stability of the compound assessed as compound remaining in lung of guinea pig at 20 mg/kg, iv after 32 hrs; assay type: ADME, organism-based, Cavia porcellus; design: dose 20 mg/kg, route intravenous; conditions: in vivo; outline: as §2
[37] = Half life in guinea pig at 20 mg/kg, iv by HPLC method; assay type: ADME, organism-based, Cavia porcellus; design: dose 20 mg/kg, route intravenous; conditions: in vivo; outline: as §1
[38] = Chemical stability of the compound at 40 degC; assay type: physicochemical
[39] = Chemical stability of the compound after 12 months; assay type: physicochemical; conditions: 8766 h
[40] = Tmax in guinea pig at 60 mg/kg, administered via intratracheal insufflation by HPLC method; assay type: ADME, organism-based, Cavia porcellus; design: dose 60 mg/kg, route endotracheal; conditions: in vivo, inhaled or intranasal; outline: as §1
[41] = system: Mycobacterium tuberculosis; assay: Antimicrobial activity against Mycobacterium tuberculosis; assay type: functional
[42] = Tmax in po dosed rat; assay type: ADME, organism-based; conditions: in vivo
[43] = Cmax in guinea pig at 60 mg/kg, administered via intratracheal insufflation by HPLC method; assay type: ADME, organism-based, Cavia porcellus; design: dose 60 mg/kg, route endotracheal; conditions: in vivo, inhaled or intranasal; outline: as §1
[44] = Elimination rate constant in guinea pig at 20 mg/kg, administered via intratracheal insufflation by HPLC method; assay type: ADME, organism-based, Cavia porcellus; design: dose 20 mg/kg, route endotracheal; conditions: in vivo, inhaled or intranasal; outline: as §1
Cavia porcellus [45] = assay: AUC (0 to infinity) in guinea pig at 40 mg/kg, po by HPLC method; assay type: ADME, organism-based, Plasma; design: time infinity, dose 40 mg/kg, route oral; conditions: in vivo; outline: as §1
[46] = Tmax in guinea pig at 40 mg/kg, administered via intratracheal insufflation by HPLC method; assay type: ADME, organism-based, Cavia porcellus; design: dose 40 mg/kg, route endotracheal; conditions: in vivo, inhaled or intranasal; outline: as §1
[47] = Tmax in guinea pig at 40 mg/kg, po by HPLC method; assay type: ADME, organism-based, Cavia porcellus; design: dose 40 mg/kg, route oral; conditions: in vivo; outline: as §1
[48] = Half life in guinea pig at 60 mg/kg, administered via intratracheal insufflation by HPLC method; assay type: ADME, organism-based, Cavia porcellus; design: dose 60 mg/kg, route endotracheal; conditions: in vivo, inhaled or intranasal; outline: as §1
[49] = Mean residence time in guinea pig at 40 mg/kg, administered via intratracheal insufflation by HPLC method; assay type: ADME, organism-based, Cavia porcellus; design: dose 40 mg/kg, route endotracheal; conditions: in vivo, inhaled or intranasal; outline: as §1
[50] = Elimination rate constant in guinea pig at 40 mg/kg, po by HPLC method; assay type: ADME, organism-based, Cavia porcellus; design: dose 40 mg/kg, route oral; conditions: in vivo; outline: as §1
[51] = Mean residence time in guinea pig at 20 mg/kg, iv by HPLC method; assay type: ADME, organism-based, Cavia porcellus; design: dose 20 mg/kg, route intravenous; conditions: in vivo; outline: as §1
[52] = Half life in guinea pig at 40 mg/kg, administered via intratracheal insufflation by HPLC method; assay type: ADME, organism-based, Cavia porcellus; design: dose 40 mg/kg, route endotracheal; conditions: in vivo, inhaled or intranasal; outline: as §1
[53] = Half life in guinea pig at 20 mg/kg, administered via intratracheal insufflation by HPLC method; assay type: ADME, organism-based, Cavia porcellus; design: dose 20 mg/kg, route endotracheal; conditions: in vivo, inhaled or intranasal; outline: as §1

`O=[N+]([O-])c1cn2c(n1)OC[C@@H](OCc1ccc(OC(F)(F)F)cc1)C2` [PRETOMANID] gave a half-life [1] of 2 h, a Tmax [2] of 4.33 h and an MRT [3] of 8.26 h. The Activity [4] was “Dose-dependent effect”, the AUC(0-inf) [5] was 51000 ng·h/mL and the Ratio [6] was 14. The AUC(0-inf) [7] was 14800 ng·h/mL, the Cmax [8] was 4140 ng/mL and the Tmax [9] was 3.33 h. It also gave a Cmax [10] of 3420 ng/mL, an F (Cavia porcellus [11]) of 0.56% and a k el [12] of 0.000103 s⁻¹. The AUC(0-inf) [13] was 32300 ng·h/mL, the Stability [14] was “Stable” and the bioavailability [15] was 1.12%. The MRT [16] was 5.17 h, the Tmax [17] was 6.6 min and the bioavailability [18] was 0.59%. It also gave a Ratio [19] of 17, a Cmax [20] of 2010 ng/mL and a bioavailability [21] of 0.63%. The Stability [22] was “Stable”, the bioavailability [23] was 0.62% and the Cmax [24] was 9190 ng/mL. For the same molecule, the k el [25] was 4.72e-05 s⁻¹, the Stability [26] was “Unstable” and the k el [27] was 3.61e-05 s⁻¹. The MRT [28] was 5.37 h, the half-life [29] was 2.43 h and the half-life [30] was 1 h. For the same molecule, the AUC (Cavia porcellus [31]) was 26540 ng·h/mL, the Ratio [32] was 80 and the bioavailability [33] was 2.11%. For the same molecule, the Stability [34] was “Unstable”, the bioavailability [35] was 0.74% and the Stability [36] was “Unstable”. The half-life [37] was 1.91 h, the Stability [38] was “Stable” and the Stability [39] was “Stable”. The Tmax [40] was 3.6 h, the MIC [41] was 0.015 µg/mL (≈ 0.0418 µM) and the Tmax [42] was 6 h. The Cmax [43] was 4580 ng/mL, the k el [44] was 6.67e-05 s⁻¹ and the AUC (Cavia porcellus [45]) was 25770 ng·h/mL. For the same molecule, the Tmax [46] was 3.25 h, the Tmax [47] was 4 h and the half-life [48] was 5.91 h. For the same molecule, the MRT [49] was 7.52 h, the k el [50] was 8.33e-05 s⁻¹ and the MRT [51] was 2.69 h. It also gave a half-life [52] of 4.38 h and a half-life [53] of 2.83 h.
